Experimental data as given in ChEMBL document CHEMBL4425101, “Design, Synthesis, and Characterization of Cyclic Peptidomimetics of the Inducible Nitric Oxide Synthase Binding Epitope That Disrupt the Protein-Protein Interaction Involving SPRY Domain-Containing Suppressor of Cytokine Signaling Box Protein (SPSB) 2 and Inducible Nitric Oxide Synthase” (J Med Chem, 2016).
The source made the active and inactive calls. The calls are words filed in the database; no cut-off is given here. Where a SMILES comes first, the peptide text is derived from it. Bridges are numbered along the chain shown (N, C = ends).

Assays:
[1] = molecular target: T1, SPRY domain-containing SOCS box protein 2 (Mus musculus, UniProt O88838); assay: Binding affinity to recombinant GST-tagged mouse SPSB2 (12 to 224 residues) expressed in Escherichia coli BL21 (DE3) by SPR analysis
T1 sequence (O88838 whole entry): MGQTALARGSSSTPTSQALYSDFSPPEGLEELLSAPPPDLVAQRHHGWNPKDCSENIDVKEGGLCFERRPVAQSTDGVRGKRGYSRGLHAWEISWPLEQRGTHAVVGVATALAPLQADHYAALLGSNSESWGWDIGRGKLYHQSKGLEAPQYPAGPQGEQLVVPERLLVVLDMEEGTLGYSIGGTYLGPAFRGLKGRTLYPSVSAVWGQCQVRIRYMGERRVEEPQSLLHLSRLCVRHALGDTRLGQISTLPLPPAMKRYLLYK
Method in brief: (§1)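 SPSB2 amine-coupled to a CM5 sensor chip. Peptidomimetics flowed over at increasing concentrations in running buffer (10 mM HEPES, 150 mM NaCl, 3 mM EDTA, 0.05% Tween 20, pH 7.4) at 25 °C. Sensorgrams fitted to a single-site binding model.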

[2] = molecular target: T1, SPRY domain-containing SOCS box protein 2; assay: Binding affinity to recombinant GST-tagged mouse SPSB2 (12 to 224 residues) expressed in Escherichia coli BL21 (DE3) by ITC method
Method in brief: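 ITC at 25 °C in 50 mM phosphate pH 7.4, 150 mM NaCl. Cell held 50 μM SPSB2, buffer-exchanged on a PD-10 column; syringe held compound from a 5 mM stock. Stirred at 1000 rpm. One 0.2 μL injection, then 29 injections of 1 μL. KD and ΔH from a nonlinear least-squares fit to a one-set-of-sites (1:1) model.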

[3] = molecular target: T2, SPRY domain-containing SOCS box protein 2 (Mus musculus) (UniProt O88838); assay: Binding affinity to recombinant GST-tagged mouse SPSB2 (12 to 224 residues) expressed in Escherichia coli BL21 (DE3) assessed as association rate by SPR analysis; method in brief: as §1
T2 sequence (whole entry): T1 sequence (O88838 whole entry)

[4] = molecular target: T2, SPRY domain-containing SOCS box protein 2 (Mus musculus); assay: Binding affinity to recombinant GST-tagged mouse SPSB2 (12 to 224 residues) expressed in Escherichia coli BL21 (DE3) assessed as dissociation rate by SPR analysis; method in brief: as §1
Mus musculus = organism: Mus musculus; assay: Inhibition of recombinant GST-tagged mouse SPSB2 (12 to 224 residues) expressed in Escherichia coli BL21 (DE3)/ full length iNOS (unknown origin) interaction in LPS/IFN-gamma-stimulated mouse BMDM assessed as reduction in iNOS level preincubated for 2 hrs measured after 1 hr by Western blot analysis
Method in brief: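 Lysates of cultured murine BMDM incubated 2 h with 2.5 μg/mL GST-SPSB2 SPRY domain or GST alone, with or without 10 μM peptidomimetic. Then 1 h with glutathione Sepharose beads to pull down the complex. Bound iNOS detected by reducing SDS-PAGE, anti-iNOS immunoblot and ECL. Membrane reprobed with anti-GST to check loading.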

[5] = molecular target: T2, SPRY domain-containing SOCS box protein 2 (Mus musculus); assay: Binding affinity to mouse 5-F-Trp-SPSB2 assessed as downward shift of Trp207 residue resonance at protein to compound molar ratio of 1:5 by 19F-NMR spectroscopy
Method in brief: (§2)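 19F NMR of 5F-Trp-labelled SPSB2 with added peptidomimetic, recorded at 30 °C and 564 MHz on a cryoprobe tuned to 19F.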

[6] = molecular target: T2, SPRY domain-containing SOCS box protein 2 (Mus musculus); assay: Binding affinity to mouse 5-F-Trp-SPSB2 assessed as induction of sharpening of Trp207 resonance by measuring increase in peak height at protein to compound molar ratio of 1:5 by 19F-NMR spectroscopy; method in brief: as §2
[7] = molecular target: T2, SPRY domain-containing SOCS box protein 2 (Mus musculus); assay: Potency index, ratio of Ac-DINNNNH2 Kd to compound Kd for recombinant GST-tagged mouse SPSB2 (12 to 224 residues) expressed in Escherichia coli BL21 (DE3) by SPR analysis
[8] = molecular target: T2, SPRY domain-containing SOCS box protein 2 (Mus musculus); assay: Ratio of Kd for recombinant GST-tagged mouse SPSB2 (12 to 224 residues) expressed in Escherichia coli BL21 (DE3) by ITC method to Kd for recombinant GST-tagged mouse SPSB2 (12 to 224 residues) expressed in Escherichia coli BL21 by SPR analysis

| Molecule | Kd [1] [nM] | Kd [2] [nM] | K [3] [×10⁵ /M/s] | K [4] [×10⁻² /s] | Inhibition of SPSB2-iNOS interaction (qualitative) (Mus musculus) | Activity [5] | also measured |
| --- | --- | --- | --- | --- | --- | --- | --- |
| CC[C@@H](C)[C@@H]1NC(=O)[C@H](CC(=O)O)OCCNC(=O)[C@@H](CC(N)=O)NC(=O)[C@@H](CC(N)=O)NC(=O)[C@@H](CC(N)=O)NC1=O | – | – | 4.7 | 26 | Active | inactive | Activity [6]: 25% |
| CC[C@H](C)[C@@H]1NC(=O)[C@H](CC(=O)O)OCCNC(=O)[C@H](CC(N)=O)NC(=O)[C@H](CC(N)=O)NC(=O)[C@H](CC(N)=O)NC1=O | 465 | 442 | – | – | – | – | – |
| CC[C@H](C)[C@@H]1NC(=O)[C@H](CC(=O)O)NC(=O)c2ccccc2NC(=O)[C@H](CC(N)=O)NC(=O)[C@H](CC(N)=O)NC(=O)[C@H](CC(N)=O)NC1=O | 54 | 49 | – | – | – | – | – |
| CC[C@H](C)[C@@H]1NC(=O)[C@H](CC(=O)O)NC(=O)[C@H](C(C)C)NC(=O)[C@@H](NC(C)=O)CSSC[C@@H](C(N)=O)NC(=O)[C@H](CC(N)=O)NC(=O)[C@H](CC(N)=O)NC(=O)[C@H](CC(N)=O)NC1=O (Ac-CVDINNNC-NH2; disulfide 1-8) | – | – | – | – | – | Active | – |
| CC[C@H](C)[C@@H]1NC(=O)[C@@H](CC(=O)O)OCC(=O)N(C)NC(=O)[C@H](CC(N)=O)NC(=O)[C@H](CC(N)=O)NC(=O)[C@@H](CC(N)=O)NC1=O | – | – | 11.9 | 8 | Active | Active | – |

The next lines start with results.

| Kd [1] [nM] | Kd [2] [nM] | K [3] [×10⁵ /M/s] | K [4] [×10⁻² /s] | Inhibition of SPSB2-iNOS interaction (qualitative) (Mus musculus) | Activity [5] | Molecule | also measured |
| --- | --- | --- | --- | --- | --- | --- | --- |
| 29 | 45 | – | – | – | – | CC[C@H](C)[C@@H]1NC(=O)[C@@H](CC(=O)O)OCc2ccccc2NC(=O)[C@H](CC(N)=O)NC(=O)[C@H](CC(N)=O)NC(=O)[C@H](CC(N)=O)NC1=O | – |
| – | 13 | – | – | – | – | H-KEEKDINNNVKKT-OH | – |
| 99 | 83 | – | – | – | – | CC[C@H](C)[C@@H]1NC(=O)[C@@H](CC(=O)O)OCC(=O)N(C)NC(=O)[C@H](CC(N)=O)NC(=O)[C@H](CC(N)=O)NC(=O)[C@H](CC(N)=O)NC1=O | – |
| – | – | 11 | 6 | Active | Active | CC[C@H](C)[C@@H]1NC(=O)[C@@H](CC(=O)O)NC(=O)c2ccccc2NC(=O)[C@H](CC(N)=O)NC(=O)[C@H](CC(N)=O)NC(=O)[C@@H](CC(N)=O)NC1=O | – |
| – | – | 8.6 | 2 | Active | Active | CC[C@H](C)[C@@H]1NC(=O)[C@@H](CC(=O)O)OCc2ccccc2NC(=O)[C@H](CC(N)=O)NC(=O)[C@H](CC(N)=O)NC(=O)[C@@H](CC(N)=O)NC1=O | Ratio [7]: 10; Ratio [8]: 1.5 |
